Laboratory results taken from publication PMC9444042 (Neurotoxicology, 2021).
“Also recorded” adds a separate entry of the source. Like-named read-outs stand apart in the source and are kept apart here.

Key:
[1] = test system: iPSC-derived human cortical glutamatergic neurons; type: cell-based
[2] = test system: iPSC-derived human spinal motor neurons; type: cell-based
[3] = test system: GFP-labeled iPSC-derived human neurons; type: cell-based
[4] = test system: LUHMES; conditions: NeuriTox test, IC50 (viability/neurite area) ratio ≥4; ref Delp et al., 2018; cited from earlier work
[5] = test system: iPSC-derived human spinal motor neurons; test: Cell viability / cytotoxicity; type: cell-based
Procedure, shortened: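 GFP-expressing iPSC-derived motor neurons were seeded at 800 cells/well on PDL-coated 1536-well plates and grown 40 h at 37 °C. Test compound was then added at 11 concentrations (1.56 nM–92 μM, 1:3) and exposed 24 and 48 h. Cells were counted as number of objects from GFP high-content images (488/530 nm, 20×, four fields/well). Values were normalized to 46 μM rotenone (−100%) and 0.46% DMSO (0%), in triplicate.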

[6] = test system: PeriTox test cells; conditions: IC50 (viability/neurite area) ratio ≥3, ref Delp et al., 2018; cited from earlier work
[7] = cortical neurons, active at either 24 or 48 hours, 1.56 nM to 92 μM
[8] = motor neurons, active at either 24 or 48 hours, 1.56 nM to 92 μM
[9] = cortical and/or motor neurons, not specified, 24 or 48 hours, up to 92 μM
[10] = cortical neurons, 24 hours of treatment
[11] = cortical neurons, 48 hours of treatment

Compound: Brc1ccc(Oc2ccc(Br)cc2Br)c(Br)c1 [2,2′,4,4′-tetrabromodiphenyl ether]
- neurite outgrowth inhibition (activity call) [1, 7]: only affected neurite outgrowth in motor neurons
- neurite outgrowth inhibition (activity call) [2, 8]: affected
- neurite outgrowth inhibition (activity call) ([2]; motor neurons, active at either 24 or 48 hours, 1.56 nM to 92 μM, listed as 2,2’,4,4’-tetrabromodiphenyl ether): inhibited

Compound: CCCCC(CC)COC(=O)c1cc(Br)c(Br)c(Br)c1Br (stereo not drawn) [2-ethylhexyl-2,3,4,5-tetrabromobenzoate]
- neurite outgrowth inhibition in this study (activity call) [3, 9]: inhibit neurite outgrowth

Compound: CC(C)(c1cc(Br)c(O)c(Br)c1)c1cc(Br)c(O)c(Br)c1 [3,3’,5,5’-tetrabromobisphenol A]
- neurite outgrowth inhibition (activity call) [1, 7]: inhibited

Compound: COc1cc2c(c(OC)c1OC)-c1ccc(OC)c(=O)cc1[C@@H](NC(C)=O)CC2 [Colchicine]
- neurite outgrowth inhibition (activity call) [1, 7]: inhibited
- neurite outgrowth inhibition (activity call) [2, 8]: inhibited

Compound: CC/C(=C(/CC)c1ccc(O)cc1)c1ccc(O)cc1 [Diethylstilbestrol]
- selective effect on neurite outgrowth [4]: selective effects

Compound: O=C1O[C@H]([C@@H](O)CO)C(O)=C1O [L-ascorbic acid]
- neurite outgrowth inhibition in this study (activity call) [3, 9]: inhibitor of neurite outgrowth
- cytotoxicity [5]: cytotoxic

Compound: CCCCCC [N-hexane, n-hexane]
- neurite outgrowth inhibition in this study (activity call) [3]: not have been active

Compound: CC(C)[C@@H]1NC(=O)[C@H](C)OC(=O)[C@@H](C(C)C)NC(=O)[C@@H](C(C)C)OC(=O)[C@H](C(C)C)NC(=O)[C@H](C)OC(=O)[C@@H](C(C)C)NC(=O)[C@@H](C(C)C)OC(=O)[C@H](C(C)C)NC(=O)[C@H](C)OC(=O)[C@@H](C(C)C)NC(=O)[C@@H](C(C)C)OC1=O [Valinomycin]
- selective effect on neurite outgrowth in this study ([3]; neuron type not specified): selective effects
- selective effect on neurite outgrowth [6]: selective effects
- selective effect on neurite outgrowth [4]: selective effects

Compound: c1ccc2cc3ccccc3cc2c1 [anthracene]
- neurite outgrowth inhibition (activity call) [1, 7]: only affected neurite outgrowth in motor neurons
- neurite outgrowth inhibition (activity call) [2, 8]: affected

Compound: CN(C)c1ccc(C(=N)c2ccc(N(C)C)cc2)cc1.Cl [auramine O]
- neurite outgrowth inhibition in this study (activity call) [3, 9]: inhibit neurite outgrowth

Compound: c1ccc2c(c1)-c1cccc3c1c-2cc1ccccc13 [benzo (b) fluoranthene]
- neurite outgrowth inhibition (activity call) [1]: active

Compound: Oc1ccc(C(c2ccc(O)cc2)(C(F)(F)F)C(F)(F)F)cc1 [bisphenol AF]
- neurite outgrowth inhibition in this study (activity call) [3, 9]: inhibit neurite outgrowth
- neurite outgrowth inhibition (activity call) [1, 7]: inhibitory effects; also recorded: inhibited

Compound: CC(C)(c1ccc(O)cc1)c1ccc(O)cc1 [bisphenol A]
- neurite outgrowth inhibition (activity call) [1, 10]: not active
- neurite outgrowth inhibition (activity call) [1, 11]: active; also recorded: inhibitory effects

Compound: Cn1c(=O)c2c(ncn2C)n(C)c1=O [caffeine]
- neurite outgrowth inhibition in this study (activity call) [3, 9]: inhibit neurite outgrowth
- neurite outgrowth inhibition (activity call) [1]: only affected neurite outgrowth in motor neurons
- neurite outgrowth inhibition (activity call) [2]: inhibited; also recorded: affected

Compound: CC1(C)[C@H](C(=O)O[C@H](C#N)c2cccc(Oc3ccccc3)c2)[C@@H]1C=C(Br)Br [deltamethrin]
- neurite outgrowth inhibition (activity call) [1, 10]: not active
- neurite outgrowth inhibition (activity call) [1, 11]: active; also recorded: inhibitory effects

Compound: C[C@]12CC[C@@H]3c4ccc(O)cc4CC[C@H]3[C@@H]1CC[C@@H]2O [estradiol]
- neurite outgrowth inhibition in this study (activity call) [3, 9]: inhibit neurite outgrowth

Compound: CCCCC(CC)COP(=O)(Oc1ccccc1)Oc1ccccc1 (stereo not drawn) [ethylhexyl diphenyl phosphate, 2-ethylhexyl diphenyl phosphate]
- neurite outgrowth inhibition (activity call) [1, 10]: active

Compound: CC(=O)[O-].CC(=O)[O-].O.O.O.[Pb+2] [lead (II) acetate trihydrate]
- neurite outgrowth inhibition in this study (activity call) [3, 9]: inhibit neurite outgrowth

Compound: [CH3][Hg][Cl] [methyl mercuric (II) chloride]
- neurite outgrowth inhibition (activity call) [1, 7]: inhibited
- neurite outgrowth inhibition (activity call) [2, 8]: inhibited

Compound: CCOP(=S)(OCC)Oc1ccc([N+](=O)[O-])cc1 [parathion]
- neurite outgrowth inhibition (activity call) [1, 7]: inhibitory effects; also recorded: inhibited

Compound: CCC1(c2ccccc2)C(=O)NC(=O)NC1=O [phenobarbital]
- neurite outgrowth inhibition in this study (activity call) [3, 9]: not be active

Compound: C=C(C)[C@H]1Cc2c(ccc3c2O[C@@H]2COc4cc(OC)c(OC)cc4[C@@H]2C3=O)O1 [rotenone]
- neurite outgrowth inhibition (activity call) [1, 7]: inhibited neurite outgrowth in a concentration dependent manner
- neurite outgrowth inhibition (activity call) [2, 8]: inhibited neurite outgrowth in a concentration dependent manner
- selective effect on neurite outgrowth [4]: selective effects

Compound: CC(C)(C)C(O)(CCc1ccc(Cl)cc1)Cn1cncn1 (stereo not drawn) [tebuconazole]
- neurite outgrowth inhibition (activity call) [1, 10]: not active
- neurite outgrowth inhibition (activity call) [1, 11]: active; also recorded: inhibitory effects
